Test results as given in article PMC3778256 (Epilepsy research, 2012).

Experiments:
[1] = test system: P-glycoprotein (Pgp) at the blood-brain barrier; assay: Paired small-animal PET scans in rats before and after tariquidar
[2] = test system: P-glycoprotein (Pgp) at the blood-brain barrier
[3] = Radio-HPLC analysis of radiolabelled metabolites in rat plasma and brain; conditions: 40 min after injection
[4] = Plasma protein binding by ultrafiltration; type: in vitro ADME; conditions: rat plasma, n = 3
[5] = target: multidrug resistance proteins (MRPs) at the murine BBB (Mus musculus, UniProt O35379); conditions: single 60-min PET scans, n = 4 each
[6] = test system: multidrug resistance proteins (MRPs) at the murine BBB; conditions: wild-type mice, MK571 20 mg/kg iv 30 min before scan
murine Mdr1a (Pgp) = murine Mdr1a (Pgp) (Mus musculus, UniProt P21447); assay: Concentration equilibrium transport assay in LLC-Mdr1a cells; type: cell-based; conditions: 50 μM both chambers, 6 h, with/without tariquidar 0.5 μM
human MDR1 (Pgp) [7] = target: T1, human MDR1 (Pgp) (Homo sapiens, UniProt P08183); assay: Concentration equilibrium transport assay in LLC-MDR1 cells; type: cell-based; conditions: 50 μM both chambers, 6 h, with/without tariquidar 0.5 μM
human MRP1 = human MRP1 (Homo sapiens, UniProt P33527); assay: Concentration equilibrium transport assay in LLC-MRP1 cells; type: cell-based; conditions: 50 μM both chambers, 6 h, with/without MK571 50 μM
Outline: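 LLC-PK1 transfected with MRP1, ≤13 passages, seeded at 0.3 × 10^6 cells/cm2 on polyester filters; assayed 5–7 days post-confluence in Opti-MEM after 1 h pre-incubation ± MK571 50 µM. Test compound 50 µM in both chambers; both sampled at 60, 120, 240, 360 min; 37°C, 5% CO2, 50 rpm; triplicate. Integrity: TEER, [14C]mannitol; calcein-AM 1 µM positive control.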

human MDR1 (Pgp) [8] = target: T1, human MDR1 (Pgp); conditions: tariquidar 0.5 μM; ref Luna-Tortós et al. 2008; cited from earlier work
[9] = test system: P-glycoprotein (Pgp) at the blood-brain barrier; conditions: naïve rats, 15 mg/kg; ref Kuntner et al. 2010; cited from earlier work

T1 sequence (P08183 whole entry): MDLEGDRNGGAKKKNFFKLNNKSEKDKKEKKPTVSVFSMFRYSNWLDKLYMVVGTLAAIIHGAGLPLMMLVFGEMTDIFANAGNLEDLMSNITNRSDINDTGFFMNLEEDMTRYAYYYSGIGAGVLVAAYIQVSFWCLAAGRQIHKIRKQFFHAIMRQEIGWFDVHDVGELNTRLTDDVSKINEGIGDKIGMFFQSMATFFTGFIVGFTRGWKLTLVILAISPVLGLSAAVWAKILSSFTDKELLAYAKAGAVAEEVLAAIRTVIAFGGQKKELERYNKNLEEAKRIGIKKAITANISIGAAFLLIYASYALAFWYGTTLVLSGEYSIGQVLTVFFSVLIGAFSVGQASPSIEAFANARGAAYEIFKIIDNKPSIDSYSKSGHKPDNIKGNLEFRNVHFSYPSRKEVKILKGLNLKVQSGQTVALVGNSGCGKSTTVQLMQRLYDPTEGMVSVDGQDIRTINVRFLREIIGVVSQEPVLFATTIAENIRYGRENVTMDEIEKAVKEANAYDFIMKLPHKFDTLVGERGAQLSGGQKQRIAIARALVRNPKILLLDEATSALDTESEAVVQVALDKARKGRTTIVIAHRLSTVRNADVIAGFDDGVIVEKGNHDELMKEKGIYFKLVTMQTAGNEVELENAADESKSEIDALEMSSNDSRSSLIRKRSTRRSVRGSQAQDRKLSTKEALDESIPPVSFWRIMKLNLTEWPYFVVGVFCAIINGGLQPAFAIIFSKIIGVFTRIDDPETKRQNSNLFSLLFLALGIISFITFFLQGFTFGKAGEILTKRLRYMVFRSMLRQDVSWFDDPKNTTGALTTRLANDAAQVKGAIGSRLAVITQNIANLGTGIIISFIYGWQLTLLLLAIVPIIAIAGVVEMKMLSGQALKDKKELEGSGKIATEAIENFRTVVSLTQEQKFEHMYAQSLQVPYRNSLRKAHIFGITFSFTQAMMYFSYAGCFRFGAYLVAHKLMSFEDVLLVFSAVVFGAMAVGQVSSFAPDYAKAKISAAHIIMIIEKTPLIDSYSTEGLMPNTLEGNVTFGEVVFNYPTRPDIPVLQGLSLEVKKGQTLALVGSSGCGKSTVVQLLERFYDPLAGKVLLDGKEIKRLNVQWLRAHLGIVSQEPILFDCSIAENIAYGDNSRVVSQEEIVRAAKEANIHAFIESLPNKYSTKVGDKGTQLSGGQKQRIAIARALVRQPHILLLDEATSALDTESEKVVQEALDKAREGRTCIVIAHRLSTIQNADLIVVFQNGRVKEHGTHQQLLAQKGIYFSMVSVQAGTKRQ
Chain of murine Mdr1a (Pgp) (P21447 whole entry): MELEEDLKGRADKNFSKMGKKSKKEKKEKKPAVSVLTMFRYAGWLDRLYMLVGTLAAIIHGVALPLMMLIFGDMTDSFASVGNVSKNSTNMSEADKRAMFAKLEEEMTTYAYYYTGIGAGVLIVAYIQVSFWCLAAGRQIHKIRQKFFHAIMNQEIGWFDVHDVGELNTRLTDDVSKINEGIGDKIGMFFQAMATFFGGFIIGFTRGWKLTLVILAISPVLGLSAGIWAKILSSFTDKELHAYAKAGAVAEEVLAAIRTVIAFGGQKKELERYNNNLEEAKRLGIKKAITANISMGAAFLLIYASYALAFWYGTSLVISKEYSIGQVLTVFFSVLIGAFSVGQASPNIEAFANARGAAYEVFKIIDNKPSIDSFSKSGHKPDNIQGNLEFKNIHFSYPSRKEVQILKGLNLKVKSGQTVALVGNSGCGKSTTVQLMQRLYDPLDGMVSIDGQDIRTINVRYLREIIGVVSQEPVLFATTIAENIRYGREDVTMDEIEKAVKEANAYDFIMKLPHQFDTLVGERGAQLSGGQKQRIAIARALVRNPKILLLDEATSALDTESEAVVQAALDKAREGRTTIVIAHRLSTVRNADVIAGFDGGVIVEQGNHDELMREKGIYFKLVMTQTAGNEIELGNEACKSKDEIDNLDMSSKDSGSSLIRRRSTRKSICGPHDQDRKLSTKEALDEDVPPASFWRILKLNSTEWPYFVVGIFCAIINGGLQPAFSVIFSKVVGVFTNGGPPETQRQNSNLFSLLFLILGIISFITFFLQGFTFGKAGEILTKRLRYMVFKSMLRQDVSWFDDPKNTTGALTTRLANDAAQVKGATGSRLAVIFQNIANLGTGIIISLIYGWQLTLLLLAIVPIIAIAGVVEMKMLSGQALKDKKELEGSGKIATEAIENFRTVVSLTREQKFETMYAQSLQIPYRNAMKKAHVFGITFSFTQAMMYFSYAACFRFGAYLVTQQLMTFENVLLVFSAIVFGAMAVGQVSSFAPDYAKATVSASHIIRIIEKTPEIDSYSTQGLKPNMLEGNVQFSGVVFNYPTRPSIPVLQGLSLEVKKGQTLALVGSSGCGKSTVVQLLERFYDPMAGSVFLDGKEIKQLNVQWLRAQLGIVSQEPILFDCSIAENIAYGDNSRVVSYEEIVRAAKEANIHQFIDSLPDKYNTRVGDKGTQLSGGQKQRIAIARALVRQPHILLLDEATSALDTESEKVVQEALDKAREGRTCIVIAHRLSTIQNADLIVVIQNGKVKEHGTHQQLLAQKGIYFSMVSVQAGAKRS
Chain of multidrug resistance proteins (MRPs) at the murine BBB (Mus musculus, UniProt O35379) (O35379 whole entry): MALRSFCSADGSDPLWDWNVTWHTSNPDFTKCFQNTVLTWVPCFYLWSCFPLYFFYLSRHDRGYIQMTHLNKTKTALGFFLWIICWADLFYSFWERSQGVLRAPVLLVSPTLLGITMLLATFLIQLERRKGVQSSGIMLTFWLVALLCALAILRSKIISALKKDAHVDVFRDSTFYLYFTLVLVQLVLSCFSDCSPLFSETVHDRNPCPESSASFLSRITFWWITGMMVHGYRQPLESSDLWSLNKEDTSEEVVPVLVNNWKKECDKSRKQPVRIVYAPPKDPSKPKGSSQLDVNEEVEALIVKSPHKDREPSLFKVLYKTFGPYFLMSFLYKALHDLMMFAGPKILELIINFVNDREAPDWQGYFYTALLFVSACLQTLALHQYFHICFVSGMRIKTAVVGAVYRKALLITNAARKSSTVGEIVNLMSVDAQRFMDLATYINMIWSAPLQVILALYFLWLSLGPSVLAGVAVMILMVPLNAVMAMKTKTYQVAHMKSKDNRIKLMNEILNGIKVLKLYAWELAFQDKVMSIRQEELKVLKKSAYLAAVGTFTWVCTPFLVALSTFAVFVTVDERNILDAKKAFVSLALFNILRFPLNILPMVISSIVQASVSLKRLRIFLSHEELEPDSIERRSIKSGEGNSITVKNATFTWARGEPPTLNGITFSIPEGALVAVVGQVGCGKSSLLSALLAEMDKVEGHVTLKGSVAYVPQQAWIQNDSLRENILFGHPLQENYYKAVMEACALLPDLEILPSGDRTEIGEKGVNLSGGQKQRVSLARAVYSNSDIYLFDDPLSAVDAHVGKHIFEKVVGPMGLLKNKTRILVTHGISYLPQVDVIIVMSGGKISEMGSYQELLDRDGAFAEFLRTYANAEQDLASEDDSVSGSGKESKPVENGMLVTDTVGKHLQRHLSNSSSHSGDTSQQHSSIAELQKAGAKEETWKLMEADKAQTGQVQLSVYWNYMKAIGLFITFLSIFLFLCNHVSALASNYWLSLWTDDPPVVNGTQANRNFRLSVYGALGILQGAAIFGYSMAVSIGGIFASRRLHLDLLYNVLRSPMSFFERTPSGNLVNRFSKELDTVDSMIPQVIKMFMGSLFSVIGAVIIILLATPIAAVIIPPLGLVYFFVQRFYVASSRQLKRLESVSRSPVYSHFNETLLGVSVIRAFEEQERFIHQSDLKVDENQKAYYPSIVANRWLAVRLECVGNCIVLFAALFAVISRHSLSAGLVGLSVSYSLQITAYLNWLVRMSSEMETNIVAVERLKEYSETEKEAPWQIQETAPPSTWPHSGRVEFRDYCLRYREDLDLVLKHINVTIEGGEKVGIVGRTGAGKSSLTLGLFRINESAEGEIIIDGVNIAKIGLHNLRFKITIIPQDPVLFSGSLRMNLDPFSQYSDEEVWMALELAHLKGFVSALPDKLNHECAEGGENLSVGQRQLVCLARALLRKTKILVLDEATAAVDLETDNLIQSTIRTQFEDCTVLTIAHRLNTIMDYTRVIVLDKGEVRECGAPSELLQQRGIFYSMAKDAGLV

CCC1(c2ccccc2)C(=O)NC(=O)N([11CH3])C1=O (centres unmarked) [[^11C]mephobarbital]
Peak brain activity uptake (SUV) ([1]; scan 1 (before tariquidar), about 1 min after iv injection, n = 3): 3.1±0.2 SUV
brain-to-blood AUC0-60 ratio ([1]; scan 1 (before tariquidar), n = 3): 2.0±0.5
brain-to-blood AUC0-60 ratio in scan 1 as compared to (R)-[11C]verapamil ([1]; scan 1, Supplementary Fig. S1): two times higher
brain-to-blood AUC0-60 ratio ([1]; scan 2 (after tariquidar 15 mg/kg iv), n = 3): 2.4±0.3
Blood activity concentrations (SUV), comparison of groups and scans ([2]; 25 and 60 min, wild-type and Mdr1a/b(-/-) mice, scan 1 and 2, three comparisons excepted (p < 0.05)): similar
Brain AUC0-60, wild-type versus Mdr1a/b(-/-) mice ([2]; scan 1 and scan 2, respectively, n = 3 each): not significantly different
Brain AUC0-60, scan 2 relative to scan 1 ([2]; wild-type mice, tariquidar 15 mg/kg, p = 0.013): significantly decreased
total activity in brain in the form of unchanged parent ([3]; rat brain tissue extracts, n = 5): 96±6%
total activity in plasma as unchanged parent ([3]; rat plasma): > 85%
fraction unbound in plasma [4]: 0.21±0.05
Brain uptake, wild-type versus Mrp1(-/-) mice [5]: did neither differ
Brain uptake, untreated versus MK571 pretreated mice [6]: did neither differ

CCC1(c2ccccc2)C(=O)NC(=O)N(C)C1=O (centres unmarked) [mephobarbital, methylphenobarbital]
basolateral-to-apical transport by murine Mdr1a (murine Mdr1a (Pgp)): lack of active transport
basolateral-to-apical transport by human MDR1 (human MDR1 (Pgp) [7]): lack of active transport
basolateral-to-apical transport by human MRP1 (human MRP1): lack of active transport

CCC1(c2ccccc2)C(=O)NC(=O)NC1=O [phenobarbital]
inhibition of MDR1 transport by tariquidar (human MDR1 (Pgp) [8]): 54%

COc1cc2c(cc1OC)CN(CCc1ccc(NC(=O)c3cc(OC)c(OC)cc3NC(=O)c3cnc4ccccc4c3)cc1)CC2 [tariquidar]
inhibition of Pgp at the BBB [9]: completely inhibit Pgp
